Measurements of several laboratories.
Each line is one published result; the experiments were not run side by side.
Target: Serine/threonine-protein kinase Nek6 (NEK6, Homo sapiens, UniProt Q9HC98)
Observed: enzyme activity
Mode: inhibitor

SMILES	method	concentration	remaining activity [%]
Cc1cnc(NC2CCOCC2)nc1-n1cnc(C(=O)NC(CN)c2cc(F)cc(Cl)c2)c1 (stereo not drawn)	radiometric	1 µM	55
FC(F)c1nc2ccccc2n1-c1nc(N2CCOCC2)nc(N2CCOCC2)n1	–	10 µM	83
CC(C)(C)C(=O)c1sc(NC2CCCCC2)nc1N	–	10 µM	100
CCN(CC)CCNC(=O)c1c(C)[nH]c(/C=C2\C(=O)Nc3ccc(F)cc32)c1C	–	0.1 µM	99
Cc1ccc(C(=O)Nc2ccc(CN3CCN(C)CC3)c(C(F)(F)F)c2)cc1C#Cc1cnc2cccnn12	–	23.5 nM	100
COc1cc(Nc2cnc(C#N)c(O[C@H](C)CN(C)C)n2)ncc1-c1cnn(C)c1	radiometric	10 µM	96
O=C(Nc1cnn(-c2csc(C(=O)NC3COC3)c2)c1)Nc1c(F)cccc1Cl	–	5 µM	86.8
Cc1[nH]c(/C=C2\C(=O)Nc3ccc(F)cc32)c(C)c1C(=O)N[C@H]1CCN(C(=O)N(C)C)C1	–	1 µM	126
Cc1ccc(Nc2nccc(N(C)c3ccc4c(C)n(C)nc4c3)n2)cc1S(N)(=O)=O	–	0.5 µM	96.1
CC(C)(C)c1nc2c(s1)c1nc(N)ncc1c1ccc(NS(=O)(=O)c3c(F)cccc3F)c(F)c12	radiometric	1 µM	96
O=C(Nc1cnn(-c2csc(C(=O)NC3COC3)c2)c1)Nc1ccccc1Cl	–	5 µM	99.6
Oc1cccc(-c2nc(N3CCOCC3)c3oc4ncccc4c3n2)c1	–	10 µM	87
